Assay results reported in ChEMBL document CHEMBL1128341, “(+)-cis-4,5,7a,8,9,10,11,11a-octahydro-7H-10-methylindolo[1,7- bc][2,6]-naphthyridine: a 5-HT2C/2B receptor antagonist with low 5-HT2A receptor affinity” (1995).

Tests used:
[1] = test system: Rattus norvegicus; assay: Inhibition of ACTH response to MK-212 by the compound (0.1 mg/Kg) in rats; format: functional
Summary of the method: (§1)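 Male Sprague-Dawley rats (200–250 g) received compound (0, 0.1 or 1 mg/kg sc) 20 min before MK-212 sc or solvent. Rats were decapitated 30 min after MK-212, and trunk blood plasma was taken. Rat ACTH was measured by radioimmunoassay (ng/mL), as means ± SEM of eight experiments.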

[2] = test system: Rattus norvegicus; assay: Inhibition of ACTH response to MK-212 by the compound (1 mg/Kg) in rats; format: functional; summary of the method: as §1
[3] = test system: Rattus norvegicus; assay: Inhibition of ACTH response to MK-212 by the compound (1 mg/Kg) in rats with solvent; format: functional; summary of the method: as §1
[4] = molecular target: T1, 5-hydroxytryptamine receptor 1A (Homo sapiens) (UniProt P08908); settings: Sus scrofa; Frontal cortex; Membrane
T1 sequence (whole entry): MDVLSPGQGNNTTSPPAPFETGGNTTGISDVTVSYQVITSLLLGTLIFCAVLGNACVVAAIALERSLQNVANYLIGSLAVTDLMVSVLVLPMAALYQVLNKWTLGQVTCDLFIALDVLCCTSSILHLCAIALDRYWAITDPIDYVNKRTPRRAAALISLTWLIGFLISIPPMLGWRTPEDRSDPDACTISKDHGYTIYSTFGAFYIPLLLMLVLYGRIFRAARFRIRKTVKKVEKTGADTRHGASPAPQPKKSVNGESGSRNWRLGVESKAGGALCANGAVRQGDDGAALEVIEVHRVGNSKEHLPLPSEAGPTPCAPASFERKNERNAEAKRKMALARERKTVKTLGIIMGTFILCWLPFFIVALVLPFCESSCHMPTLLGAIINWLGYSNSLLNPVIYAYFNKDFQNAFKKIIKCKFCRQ

[5] = molecular target: 5-hydroxytryptamine receptor 1B (Rattus norvegicus) (UniProt P28564)
5-hydroxytryptamine receptor 1B (Rattus norvegicus), sequence (P28564 whole entry): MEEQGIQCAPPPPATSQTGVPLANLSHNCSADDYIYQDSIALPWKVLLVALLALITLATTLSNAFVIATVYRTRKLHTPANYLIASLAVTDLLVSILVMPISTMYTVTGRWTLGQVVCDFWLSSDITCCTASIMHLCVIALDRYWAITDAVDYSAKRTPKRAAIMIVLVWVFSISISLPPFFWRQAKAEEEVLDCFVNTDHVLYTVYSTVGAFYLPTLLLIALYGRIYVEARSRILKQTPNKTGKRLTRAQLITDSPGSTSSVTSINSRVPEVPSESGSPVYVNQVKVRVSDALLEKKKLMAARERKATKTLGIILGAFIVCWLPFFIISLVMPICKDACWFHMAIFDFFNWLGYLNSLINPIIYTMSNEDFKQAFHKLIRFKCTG

[6] = molecular target: 5-hydroxytryptamine receptor 2A (Rattus norvegicus) (UniProt P14842); settings: N1E-115
5-hydroxytryptamine receptor 2A (Rattus norvegicus), sequence (P14842 whole entry): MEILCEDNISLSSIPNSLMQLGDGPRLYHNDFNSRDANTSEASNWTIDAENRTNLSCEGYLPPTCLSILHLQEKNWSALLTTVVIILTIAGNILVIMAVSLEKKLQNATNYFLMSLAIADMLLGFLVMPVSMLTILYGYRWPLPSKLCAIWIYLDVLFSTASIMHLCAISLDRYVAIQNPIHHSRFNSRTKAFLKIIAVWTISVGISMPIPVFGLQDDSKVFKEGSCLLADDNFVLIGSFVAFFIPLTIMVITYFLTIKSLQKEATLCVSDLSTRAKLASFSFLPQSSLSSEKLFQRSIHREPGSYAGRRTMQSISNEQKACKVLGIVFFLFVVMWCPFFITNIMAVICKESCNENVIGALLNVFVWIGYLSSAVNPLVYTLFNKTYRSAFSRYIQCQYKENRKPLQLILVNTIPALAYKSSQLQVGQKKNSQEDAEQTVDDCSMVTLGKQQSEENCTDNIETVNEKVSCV

[7] = molecular target: T2, 5-hydroxytryptamine receptor 2C (Homo sapiens) (UniProt P28335)
T2 sequence (whole entry): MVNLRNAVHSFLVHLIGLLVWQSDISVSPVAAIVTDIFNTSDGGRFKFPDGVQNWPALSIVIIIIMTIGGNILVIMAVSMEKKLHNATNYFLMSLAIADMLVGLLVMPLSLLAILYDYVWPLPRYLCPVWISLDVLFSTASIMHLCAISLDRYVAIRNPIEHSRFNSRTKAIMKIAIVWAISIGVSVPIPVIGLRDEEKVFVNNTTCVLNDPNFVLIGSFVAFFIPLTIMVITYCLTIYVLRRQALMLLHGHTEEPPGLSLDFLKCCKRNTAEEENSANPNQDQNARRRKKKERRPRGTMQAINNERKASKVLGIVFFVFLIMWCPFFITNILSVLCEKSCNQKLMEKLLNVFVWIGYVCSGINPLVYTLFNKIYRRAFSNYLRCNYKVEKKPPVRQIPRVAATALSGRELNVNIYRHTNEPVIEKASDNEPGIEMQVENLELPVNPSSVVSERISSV

[8] = molecular target: Serotonin 3 receptor (5HT3) (Mus musculus) (UniProt Q9JHJ5+P23979); settings: Cortex
Serotonin 3 receptor (5HT3) (Mus musculus), sequence (P23979 whole entry, looked up): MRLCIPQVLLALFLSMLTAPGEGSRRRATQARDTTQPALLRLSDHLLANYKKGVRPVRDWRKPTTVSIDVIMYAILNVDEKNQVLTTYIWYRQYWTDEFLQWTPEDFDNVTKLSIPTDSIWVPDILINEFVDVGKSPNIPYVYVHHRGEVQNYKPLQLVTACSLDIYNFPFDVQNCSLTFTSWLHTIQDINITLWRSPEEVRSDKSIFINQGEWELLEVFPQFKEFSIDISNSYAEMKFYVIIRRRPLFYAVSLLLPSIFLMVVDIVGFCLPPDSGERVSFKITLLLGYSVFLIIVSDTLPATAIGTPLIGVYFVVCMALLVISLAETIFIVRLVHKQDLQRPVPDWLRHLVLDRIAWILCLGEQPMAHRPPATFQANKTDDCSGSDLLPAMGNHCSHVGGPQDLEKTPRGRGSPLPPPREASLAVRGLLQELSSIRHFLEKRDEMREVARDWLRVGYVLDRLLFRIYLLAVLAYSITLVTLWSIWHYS
Serotonin 3 receptor (5HT3) (Mus musculus), sequence (Q9JHJ5 whole entry, looked up): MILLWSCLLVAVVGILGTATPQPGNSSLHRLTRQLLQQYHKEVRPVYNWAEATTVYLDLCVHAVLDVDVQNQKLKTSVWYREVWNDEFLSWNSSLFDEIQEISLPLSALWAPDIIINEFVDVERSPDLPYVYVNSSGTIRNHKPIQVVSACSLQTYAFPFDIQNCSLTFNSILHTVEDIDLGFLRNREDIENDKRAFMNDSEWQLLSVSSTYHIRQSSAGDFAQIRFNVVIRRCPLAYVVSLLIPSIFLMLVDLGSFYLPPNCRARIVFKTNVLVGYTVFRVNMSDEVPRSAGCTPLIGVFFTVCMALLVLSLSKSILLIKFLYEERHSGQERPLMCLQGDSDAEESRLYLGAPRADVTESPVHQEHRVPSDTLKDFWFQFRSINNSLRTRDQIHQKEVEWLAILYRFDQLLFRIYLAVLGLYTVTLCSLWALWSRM

[9] = molecular target: T3, Alpha-1A adrenergic receptor (Bos taurus) (UniProt P18130)
T3 sequence (whole entry): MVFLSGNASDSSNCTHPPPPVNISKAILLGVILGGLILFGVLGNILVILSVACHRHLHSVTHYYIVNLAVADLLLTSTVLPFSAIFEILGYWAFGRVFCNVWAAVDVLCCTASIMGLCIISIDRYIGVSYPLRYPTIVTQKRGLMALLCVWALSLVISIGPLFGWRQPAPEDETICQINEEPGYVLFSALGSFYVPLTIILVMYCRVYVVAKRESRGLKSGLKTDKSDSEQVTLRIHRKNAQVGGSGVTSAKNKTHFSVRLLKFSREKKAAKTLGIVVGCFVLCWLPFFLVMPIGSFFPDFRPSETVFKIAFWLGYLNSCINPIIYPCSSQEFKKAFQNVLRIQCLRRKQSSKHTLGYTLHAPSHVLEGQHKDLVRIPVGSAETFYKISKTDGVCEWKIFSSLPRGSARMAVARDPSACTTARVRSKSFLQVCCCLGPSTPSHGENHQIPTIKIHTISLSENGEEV

[10] = molecular target: T4, Alpha-2A adrenergic receptor (Bos taurus) (UniProt Q28838)
T4 sequence (whole entry): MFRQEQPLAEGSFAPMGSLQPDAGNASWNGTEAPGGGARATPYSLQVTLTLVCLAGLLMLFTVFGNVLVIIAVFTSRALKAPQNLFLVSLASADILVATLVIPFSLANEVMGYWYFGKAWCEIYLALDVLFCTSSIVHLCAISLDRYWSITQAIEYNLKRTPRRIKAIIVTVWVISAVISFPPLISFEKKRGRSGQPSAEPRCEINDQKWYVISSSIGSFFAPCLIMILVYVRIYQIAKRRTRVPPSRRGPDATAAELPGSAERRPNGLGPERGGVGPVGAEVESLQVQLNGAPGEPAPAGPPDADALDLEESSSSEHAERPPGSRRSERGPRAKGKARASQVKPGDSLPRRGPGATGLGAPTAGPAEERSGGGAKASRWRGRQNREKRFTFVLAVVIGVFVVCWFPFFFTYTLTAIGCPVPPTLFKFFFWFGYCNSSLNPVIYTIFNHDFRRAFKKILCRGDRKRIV

[11] = molecular target: D(2) dopamine receptor (Bos taurus) (UniProt P20288); settings: Striatum
D(2) dopamine receptor (Bos taurus), sequence (P20288 whole entry): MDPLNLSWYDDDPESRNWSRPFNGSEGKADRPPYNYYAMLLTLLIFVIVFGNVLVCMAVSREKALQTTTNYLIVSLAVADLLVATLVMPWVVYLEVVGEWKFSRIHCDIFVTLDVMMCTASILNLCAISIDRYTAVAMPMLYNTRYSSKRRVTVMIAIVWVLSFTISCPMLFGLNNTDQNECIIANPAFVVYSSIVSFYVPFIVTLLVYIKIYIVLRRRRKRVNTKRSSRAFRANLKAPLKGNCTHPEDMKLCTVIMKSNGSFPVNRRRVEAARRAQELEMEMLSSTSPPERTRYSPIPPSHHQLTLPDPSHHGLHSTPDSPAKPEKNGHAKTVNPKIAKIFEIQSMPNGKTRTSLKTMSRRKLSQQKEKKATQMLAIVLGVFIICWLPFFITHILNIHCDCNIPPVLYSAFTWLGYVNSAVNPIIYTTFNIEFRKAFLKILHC

[12] = molecular target: D(1A) dopamine receptor (Bos taurus) (UniProt Q95136); settings: Striatum
D(1A) dopamine receptor (Bos taurus), sequence (Q95136 whole entry): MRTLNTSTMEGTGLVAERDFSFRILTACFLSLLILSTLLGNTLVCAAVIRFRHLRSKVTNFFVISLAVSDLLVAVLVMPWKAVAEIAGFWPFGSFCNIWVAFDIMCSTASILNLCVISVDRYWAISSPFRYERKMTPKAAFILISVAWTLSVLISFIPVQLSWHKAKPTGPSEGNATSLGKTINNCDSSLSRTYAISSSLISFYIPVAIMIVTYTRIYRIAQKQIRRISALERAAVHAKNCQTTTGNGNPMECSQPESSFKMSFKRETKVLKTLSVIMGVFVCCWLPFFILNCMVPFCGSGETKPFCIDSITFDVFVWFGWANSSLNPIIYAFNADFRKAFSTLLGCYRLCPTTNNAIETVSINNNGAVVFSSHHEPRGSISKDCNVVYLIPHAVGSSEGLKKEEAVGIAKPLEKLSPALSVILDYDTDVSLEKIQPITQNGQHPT

SMILES	Inhibition [1]	Inhibition [2]	Inhibition [3]	pKD [4]	pKD [5]	pKD [6]	pKD [7]	pKD [8]	pKD [9]	pKD [10]	pKD [11]	pKD [12]
CN1CC[C@@H]2CN3CCc4cccc(c43)[C@@H]2C1 (stereo in doubt; 8) [listing 1 of 2 here]	165.8 ng/mL	95.1 ng/mL	38.5 ng/mL	–	–	–	–	–	–	–	–	–
CN1CC[C@@H]2CN3CCc4cccc(c43)[C@@H]2C1 (stereo in doubt; 8) [listing 2 of 2 here]	–	–	–	6.1	4.6	6.2	7.8	4.7	5.6	6.5	< 5	< 5
CN1CC[C@@H]2CN3CCc4cccc(c43)[C@@H]2C1 (stereo in doubt; 9)	–	–	–	< 5	–	–	–	–	6	6	< 5	< 5
Cc1nc2sccn2c(=O)c1CCN1CCC(=C(c2ccc(F)cc2)c2ccc(F)cc2)CC1 [RITANSERIN]	204.3 ng/mL	95.4 ng/mL	37.2 ng/mL	–	–	–	–	–	–	–	–	–
